In ChEMBL document CHEMBL1142097, “EthA, a common activator of thiocarbamide-containing drugs acting on different mycobacterial targets” (Antimicrob Agents Chemother, 2007) one finds MIC and Activity data, which are given here for six compounds.

For series [1], the system named is Mycobacterium tuberculosis variant bovis BCG. Description: Antimycobacterial activity against Mycobacterium bovis BCG Pasteur with pMV261 vector. It is filed as functional. In a few lines:
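Agar MIC on Middlebrook 7H9 or 7H11 with OADC (ADC substituted for isoxyl-type drugs) plus graded drug levels; serial 10-fold dilutions of actively growing culture plated, incubated 37°C for 10–14 days; MIC = lowest concentration blocking 99% of growth. Recombinant Pasteur strains selected with 25 μg/ml kanamycin; ethR::hyg mutant carries a hygromycin-marked transposon in ethR.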

Series [2] can be described thus: Drug metabolizing activity of Mycobacterium bovis BCG recombinant ethA expressed in Escherichia coli. It is filed as ADME. The settings on record: mycobacterium tuberculosis variant bovis bcg. The method, boiled down:
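N-terminal His6-tagged EthA expressed in E. coli (1 mM IPTG, 22°C, 24 h), Ni2+ affinity-purified with bound FAD. Drug incubated at 37°C for 1 h in 50 mM Tris-HCl pH 7.4, 100 mM KCl, 200 μg/ml BSA, 4 mM NADPH, 8 μg EthA.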

SMILES strings stand for the structures. ≈ marks a conversion by molar mass, not a printed value.

For the compound `CC(=O)Nc1ccc(/C=N/NC(N)=S)cc1` [AMITHIOZONE], the minimal inhibitory concentration (MIC) in series [1] came to 0.5 µg/mL (≈ 2.12 µM).

With `CC(C)CCOc1ccc(NC(=S)Nc2ccc(OCCC(C)C)cc2)cc1` [TIOCARLIDE], in series [1], 0.25 µg/mL (≈ 0.624 µM) was the least that counted as inhibitory (MIC). Moreover, the Activity in series [2] was found to be 7.56 µmol/min/mg.

Consider `COc1ccc(/C(C)=N/NC(N)=S)cc1`, for which, in series [1], the MIC turned out to be 0.25 µg/mL (≈ 1.12 µM). Regarding `NC(=S)N/N=C/c1cccnc1` [NICOTHIAZONE], in series [1], the MIC was 10 µg/mL (≈ 55.5 µM).

`CC(C)CCSc1ccc(NC(=S)Nc2ccc(SCCC(C)C)cc2)cc1` yielded an MIC in series [1] of 40 µg/mL (≈ 92.4 µM). In series [2], the Activity was 7.37 µmol/min/mg. Take `CCc1cc(C(N)=S)ccn1` [ETHIONAMIDE]: inhibition of growth in series [1] (MIC) required 2 µg/mL (≈ 12 µM).

One may read the MIC as the lowest concentration that inhibits growth of the organism. A lower MIC goes with greater potency.
